pIC50: −log10 of the molar value. Where a SMILES comes first, the peptide text is derived from it. Bridges are numbered along the chain shown (N, C = ends). [ ]: non-standard residue; d: D form. S5 = C=CCCC[C@](C)(N)C(=O)O
Key:
[1] = tested on: Human immunodeficiency virus 1; test: Antiviral activity against HIV1 subtype BC CNE15 pseudovirus assessed as inhibition of viral infection in Ghost (3)X4/R5 cells after 48 hrs by Bright-Glo luciferase reporter gene assay; assay type: functional, organism-based; settings: Human immunodeficiency virus 1, subtype BC CNE15, 48 h
How it was run: (§1)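 Single-round env-pseudotyped luciferase reporter viruses were made in HEK293T cells with the pNL4-3.Luc.R-E backbone. Ghost(3)X4/R5 target cells (CD4, CXCR4, CCR5) were grown in DMEM with 10% heat-inactivated FBS at 37 °C, 5% CO2. Peptides in 3-fold dilutions were preincubated with 100 TCID50 of virus for 1 h at room temperature. The mixture was added at 10^4 cells/well for 48 h at 37 °C. IC50 came from a variable-slope dose-response fit of luciferase reduction versus controls.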

[2] = tested on: Human immunodeficiency virus 1; test: Antiviral activity against HIV-1 subtype B HXB2 pseudovirus assessed as inhibition of viral infection in Ghost (3)X4/R5 cells after 48 hrs by Bright-Glo luciferase reporter gene assay; assay type: functional, organism-based; settings: Human immunodeficiency virus 1, M:B_HXB2R; how it was run: as §1
[3] = tested on: Human immunodeficiency virus 1; test: Antiviral activity against HIV1 subtype B' CNE6 pseudovirus assessed as inhibition of viral infection in Ghost (3)X4/R5 cells after 48 hrs by Bright-Glo luciferase reporter gene assay; assay type: functional, organism-based; settings: Human immunodeficiency virus 1, subtype B' CNE6, 48 h; how it was run: as §1
[4] = tested on: Human immunodeficiency virus 1; test: Antiviral activity against HIV-1 subtype B SF162 pseudovirus assessed as inhibition of viral infection in Ghost (3)X4/R5 cells after 48 hrs by Bright-Glo luciferase reporter gene assay; assay type: functional, organism-based; settings: Human immunodeficiency virus 1, SF162 ISOLATE; how it was run: as §1
chymotrypsin = test: Drug metabolism assessed as chymotrypsin (unknown origin)-mediated compound degradation by measuring compound half life at 25 uM by HPLC analysis; assay type: ADME, Homo sapiens
How it was run: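 Peptide stock was 1 mM in DMSO, diluted into 50 mM PBS pH 7.4 containing chymotrypsin (0.5 ng/μL) and 50 mM CaCl2. Digestion ran at 30 °C. Remaining peptide was monitored by reversed-phase HPLC on a C4 column at 1.0 mL/min, acetonitrile/water with 0.1% TFA.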

[5] = tested on: Human immunodeficiency virus 1; test: Antiviral activity against HIV1 subtype CRF01_AE CNE55 pseudovirus assessed as inhibition of viral infection in Ghost (3)X4/R5 cells after 48 hrs by Bright-Glo luciferase reporter gene assay; assay type: functional, organism-based, HIV-1 CRF01_AE; settings: Human immunodeficiency virus 1, CNE55, 48 h; how it was run: as §1
[6] = tested on: Human immunodeficiency virus 1; test: Antiviral activity against HIV1 subtype B' CNE11 pseudovirus assessed as inhibition of viral infection in Ghost (3)X4/R5 cells after 48 hrs by Bright-Glo luciferase reporter gene assay; assay type: functional, organism-based; settings: Human immunodeficiency virus 1, subtype B' CNE11, 48 h; how it was run: as §1
[7] = tested on: Human immunodeficiency virus 1; test: Antiviral activity against HIV1 subtype CRF01_AE CNE5 pseudovirus assessed as inhibition of viral infection in Ghost (3)X4/R5 cells after 48 hrs by Bright-Glo luciferase reporter gene assay; assay type: functional, organism-based, HIV-1 CRF01_AE; settings: Human immunodeficiency virus 1, CNE5, 48 h; how it was run: as §1
[8] = tested on: Human immunodeficiency virus 1; test: Antiviral activity against HIV1 subtype BC CNE30 pseudovirus assessed as inhibition of viral infection in Ghost (3)X4/R5 cells after 48 hrs by Bright-Glo luciferase reporter gene assay; assay type: functional, organism-based; settings: Human immunodeficiency virus 1, subtype BC CNE30, 48 h; how it was run: as §1
[9] = tested on: Human immunodeficiency virus 1; test: Antiviral activity against HIV-1 subtype B JRFL pseudovirus assessed as inhibition of viral infection in Ghost (3)X4/R5 cells after 48 hrs by Bright-Glo luciferase reporter gene assay; assay type: functional, organism-based, HIV-1 group M; settings: Human immunodeficiency virus 1, JRFL; how it was run: as §1
[10] = tested on: Human immunodeficiency virus 1; test: Resistance index, ratio of IC50 for inhibition of gp41 V38M mutant-mediated T20-resistant HIV1 NL4-3 viral infection in Ghost (3)X4/R5 cells to IC50 for inhibition of gp41-mediated HIV1 NL4-3 infection in Ghost (3)X4/R5 cells; assay type: cell-based
[11] = tested on: Human immunodeficiency virus 1; test: Resistance index, ratio of IC50 for inhibition of gp41 Q40H mutant-mediated T20-resistant HIV1 NL4-3 viral infection in Ghost (3)X4/R5 cells to IC50 for inhibition of gp41-mediated HIV1 NL4-3 infection in Ghost (3)X4/R5 cells; assay type: cell-based
[12] = tested on: Human immunodeficiency virus 1; test: Resistance index, ratio of IC50 for inhibition of gp41 V38A/N42T double mutant-mediated T20-resistant HIV1 NL4-3 viral infection in Ghost (3)X4/R5 cells to IC50 for inhibition of gp41-mediated HIV1 NL4-3 infection in Ghost (3)X4/R5 cells; assay type: cell-based
[13] = tested on: Human immunodeficiency virus 1; test: Resistance index, ratio of IC50 for inhibition of gp41 I37T mutant-mediated T20-resistant HIV1 NL4-3 viral infection in Ghost (3)X4/R5 cells to IC50 for inhibition of gp41-mediated HIV1 NL4-3 infection in Ghost (3)X4/R5 cells; assay type: cell-based
[14] = tested on: Human immunodeficiency virus 1; test: Resistance index, ratio of IC50 for inhibition of gp41 I37T/N43K double mutant-mediated T20-resistant HIV1 NL4-3 viral infection in Ghost (3)X4/R5 cells to IC50 for inhibition of gp41-mediated HIV1 NL4-3 infection in Ghost (3)X4/R5 cells; assay type: cell-based
[15] = tested on: Human immunodeficiency virus 1; test: Resistance index, ratio of IC50 for inhibition of gp41 D36G mutant-mediated T20-resistant HIV1 NL4-3 viral infection in Ghost (3)X4/R5 cells to IC50 for inhibition of gp41-mediated HIV1 NL4-3 infection in Ghost (3)X4/R5 cells; assay type: cell-based
[16] = tested on: Human immunodeficiency virus 1; test: Resistance index, ratio of IC50 for inhibition of gp41 V38A mutant-mediated T20-resistant HIV1 NL4-3 viral infection in Ghost (3)X4/R5 cells to IC50 for inhibition of gp41-mediated HIV1 NL4-3 infection in Ghost (3)X4/R5 cells; assay type: cell-based
[17] = tested on: Human immunodeficiency virus 1; test: Resistance index, ratio of IC50 for inhibition of gp41 N43K mutant-mediated T20-resistant HIV1 NL4-3 viral infection in Ghost (3)X4/R5 cells to IC50 for inhibition of gp41-mediated HIV1 NL4-3 infection in Ghost (3)X4/R5 cells; assay type: cell-based
[18] = tested on: Human immunodeficiency virus 1; test: Resistance index, ratio of IC50 for inhibition of gp41 G36S/V38M double mutant-mediated T20-resistant HIV1 NL4-3 viral infection in Ghost (3)X4/R5 cells to IC50 for inhibition of gp41-mediated HIV1 NL4-3 infection in Ghost (3)X4/R5 cells; assay type: cell-based

Compound	pIC50 [1]	pIC50 [2]	pIC50 [3]	pIC50 [4]	half-life at 25 µM (chymotrypsin) [h]	pIC50 [5]	pIC50 [6]	pIC50 [7]	pIC50 [8]	pIC50 [9]	Ratio IC50 [10]	Ratio IC50 [11]	Ratio IC50 [12]	Ratio IC50 [13]	Ratio IC50 [14]	Ratio IC50 [15]	Ratio IC50 [16]	Ratio IC50 [17]	Ratio IC50 [18]
CC[C@H](C)[C@H](NC(=O)[C@H](CC(C)C)NC(=O)[C@H](CCC(=O)O)NC(=O)[C@H](CCC(=O)O)NC(=O)[C@@H](NC(=O)[C@H](CCCCN)NC(=O)[C@H](CCCCN)NC(=O)[C@@H](NC(=O)[C@H](Cc1ccc(O)cc1)NC(=O)[C@]1(C)CCC/C=C\CCC[C@](C)(NC(=O)[C@H](CC(=O)O)NC(=O)[C@H](Cc2c[nH]c3ccccc23)NC(=O)[C@H](CCC(=O)O)NC(=O)[C@H](CCC(=O)O)NC(=O)[C@H](Cc2c[nH]c3ccccc23)NC(=O)[C@@H](NC(=O)[C@H](CCSC)NC(C)=O)[C@@H](C)O)C(=O)N[C@@H](CCCCN)C(=O)N[C@@H]([C@@H](C)CC)C(=O)N[C@@H](CCC(=O)O)C(=O)N1)[C@@H](C)O)[C@@H](C)CC)C(=O)N[C@@H](CCCCN)C(=O)N[C@@H](CCCCN)C(=O)N[C@@H](CO)C(N)=O (Ac-MTWEEWD[S5]KIE[S5]YTKKIEELIKKS-NH2; staple (Z) 8-12)	8.48	9.40	7.90	8.48	11.8	7.69	8.14	8.17	7.79	8.07	–	–	–	–	–	–	–	–	–
Ac-MTWEEWDKKIEEYTKKIEELIKKS-NH2	8.12	8.62	7.99	8.54	2.08	7.89	8.23	7.46	7.65	8.14	2.3	1.1	1.2	2.6	13	2.3	1.5	19	3.4
CC[C@H](C)[C@H](NC(=O)[C@H](CCCCN)NC(=O)[C@H](CCCCN)NC(=O)[C@H](CC(=O)O)NC(=O)[C@H](Cc1c[nH]c2ccccc12)NC(=O)[C@H](CCC(=O)O)NC(=O)[C@H](CCC(=O)O)NC(=O)[C@H](Cc1c[nH]c2ccccc12)NC(=O)[C@@H](NC(=O)[C@H](CCSC)NC(C)=O)[C@@H](C)O)C(=O)N[C@@H](CCC(=O)O)C(=O)N[C@@H](CCC(=O)O)C(=O)N[C@@H](Cc1ccc(O)cc1)C(=O)N[C@H](C(=O)N[C@@]1(C)CCC/C=C\CCC[C@@](C)(C(=O)N[C@@H](CC(C)C)C(=O)N[C@H](C(=O)N[C@@H](CCCCN)C(=O)N[C@@H](CCCCN)C(=O)N[C@@H](CO)C(N)=O)[C@@H](C)CC)NC(=O)[C@H](CCC(=O)O)NC(=O)[C@H]([C@@H](C)CC)NC(=O)[C@H](CCCCN)NC1=O)[C@@H](C)O (Ac-MTWEEWDKKIEEYT[S5]KIE[S5]LIKKS-NH2; staple (Z) 15-19)	7.85	9.30	7.98	7.84	8.25	7.08	8.06	7.56	7.14	8.06	–	–	–	–	–	–	–	–	–
CC[C@H](C)[C@H](NC(=O)[C@H](CC(C)C)NC(=O)[C@]1(C)CCC/C=C\CCC[C@](C)(NC(=O)[C@@H](NC(=O)[C@H](Cc2ccc(O)cc2)NC(=O)[C@]2(C)CCC/C=C\CCC[C@](C)(NC(=O)[C@H](CC(=O)O)NC(=O)[C@H](Cc3c[nH]c4ccccc34)NC(=O)[C@H](CCC(=O)O)NC(=O)[C@H](CCC(=O)O)NC(=O)[C@H](Cc3c[nH]c4ccccc34)NC(=O)[C@@H](NC(=O)[C@H](CCSC)NC(C)=O)[C@@H](C)O)C(=O)N[C@@H](CCCCN)C(=O)N[C@@H]([C@@H](C)CC)C(=O)N[C@@H](CCC(=O)O)C(=O)N2)[C@@H](C)O)C(=O)N[C@@H](CCCCN)C(=O)N[C@@H]([C@@H](C)CC)C(=O)N[C@@H](CCC(=O)O)C(=O)N1)C(=O)N[C@@H](CCCCN)C(=O)N[C@@H](CCCCN)C(=O)N[C@@H](CO)C(N)=O (Ac-MTWEEWD[S5]KIE[S5]YT[S5]KIE[S5]LIKKS-NH2; staple (Z) 8-12, 15-19)	8.74	10.30	8.92	9.00	61.1	8.28	8.59	8.44	8.11	9.22	1	1.1	0.5	1.6	2.2	1.4	0.8	3.3	2.1

From ChEMBL document CHEMBL4257519, “Generation of a long-acting fusion inhibitor against HIV-1” (Medchemcomm, 2018)
